According to ChEMBL document CHEMBL5385966, “Synthesis and biological evaluation of new naphthalimide-thiourea derivatives as potent antimicrobial agents active against multidrug-resistant Staphylococcus aureus and Mycobacterium tuberculosis” (RSC Med Chem, 2024):
In brackets after ≈: the same amount, converted by molar mass. Activity calls are given as the source filed them. No cut-off for these calls is given here.

Columns and labels:
[1] = tested on: Staphylococcus aureus; experiment: Antibacterial activity against methicillin-sensitive Staphylococcus aureus ATCC 29213 clinical isolate assessed as bacterial growth inhibition incubated for 16 to 18 hrs by CLSI based antibiotic susceptibility testing method; assay type: functional; details: time 16-18 hrs
Outline: (§1)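 Broth microdilution in cation-adjusted Mueller-Hinton broth. Compounds were tested at […], with levofloxacin as reference and medium-only controls. Plates were incubated at 37 °C for 16-18 h. MIC was the lowest concentration with no visible growth; three independent determinations, each in duplicate.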

[2] = tested on: Staphylococcus aureus; experiment: Antibacterial activity against methicillin/ceftriaxone/meropenem/gentamycin/linezolid-resistant Staphylococcus aureus NRS10100 clinical isolate assessed as bacterial growth inhibition incubated for 16 to 18 hrs by CLSI based antibiotic susceptibility testing method; assay type: functional; details: time 16-18 hrs; outline: as §1
[3] = tested on: Staphylococcus aureus; experiment: Antibacterial activity against methicillin/ceftriaxone/meropenem/gentamycin/linezolid-resistant Staphylococcus aureus NRS10119 clinical isolate assessed as bacterial growth inhibition incubated for 16 to 18 hrs by CLSI based antibiotic susceptibility testing method; assay type: functional; details: time 16-18 hrs; outline: as §1
[4] = tested on: Staphylococcus aureus; experiment: Antibacterial activity against methicillin/ceftriaxone/meropenem-resistant Staphylococcus aureus NRS10129 clinical isolate assessed as bacterial growth inhibition incubated for 16 to 18 hrs by CLSI based antibiotic susceptibility testing method; assay type: functional; details: time 16-18 hrs; outline: as §1
[5] = tested on: Staphylococcus aureus; experiment: Antibacterial activity against methicillin/ceftriaxone/meropenem-resistant Staphylococcus aureus NRS10186 clinical isolate assessed as bacterial growth inhibition incubated for 16 to 18 hrs by CLSI based antibiotic susceptibility testing method; assay type: functional; details: time 16-18 hrs; outline: as §1
[6] = tested on: Staphylococcus aureus; experiment: Antibacterial activity against methicillin/ceftriaxone/meropenem-resistant Staphylococcus aureus NRS10191 clinical isolate assessed as bacterial growth inhibition incubated for 16 to 18 hrs by CLSI based antibiotic susceptibility testing method; assay type: functional; details: time 16-18 hrs; outline: as §1
[7] = tested on: Staphylococcus aureus; experiment: Antibacterial activity against methicillin/ceftriaxone/meropenem-resistant Staphylococcus aureus NRS10192 clinical isolate assessed as bacterial growth inhibition incubated for 16 to 18 hrs by CLSI based antibiotic susceptibility testing method; assay type: functional; details: time 16-18 hrs; outline: as §1
[8] = tested on: Staphylococcus aureus; experiment: Antibacterial activity against methicillin/ceftriaxone/meropenem-resistant Staphylococcus aureus NRS10193 clinical isolate assessed as bacterial growth inhibition incubated for 16 to 18 hrs by CLSI based antibiotic susceptibility testing method; assay type: functional; details: time 16-18 hrs; outline: as §1
[9] = tested on: Staphylococcus aureus; experiment: Antibacterial activity against methicillin/ceftriaxone-resistant Staphylococcus aureus NRS10194 clinical isolate assessed as bacterial growth inhibition incubated for 16 to 18 hrs by CLSI based antibiotic susceptibility testing method; assay type: functional; details: time 16-18 hrs; outline: as §1
[10] = tested on: Staphylococcus aureus; experiment: Antibacterial activity against methicillin/ceftriaxone/meropenem-resistant Staphylococcus aureus NRS10198 clinical isolate assessed as bacterial growth inhibition incubated for 16 to 18 hrs by CLSI based antibiotic susceptibility testing method; assay type: functional; details: time 16-18 hrs; outline: as §1
[11] = tested on: Staphylococcus aureus; experiment: Antibacterial activity against methicillin/ceftriaxone/meropenem/gentamycin/vancomycin/teicoplanin-resistant Staphylococcus aureus VRS1 clinical isolate assessed as bacterial growth inhibition incubated for 16 to 18 hrs by CLSI based antibiotic susceptibility testing method; assay type: functional; details: time 16-18 hrs; outline: as §1
[12] = tested on: Staphylococcus aureus; experiment: Antibacterial activity against methicillin/ceftriaxone/meropenem/vancomycin/teicoplanin-resistant Staphylococcus aureus VRS4 clinical isolate assessed as bacterial growth inhibition incubated for 16 to 18 hrs by CLSI based antibiotic susceptibility testing method; assay type: functional; details: time 16-18 hrs; outline: as §1
[13] = tested on: Staphylococcus aureus; experiment: Antibacterial activity against methicillin/ceftriaxone/meropenem/vancomycin/teicoplanin-resistant Staphylococcus aureus VRS12 clinical isolate assessed as bacterial growth inhibition incubated for 16 to 18 hrs by CLSI based antibiotic susceptibility testing method; assay type: functional; details: time 16-18 hrs; outline: as §1
[14] = tested on: Staphylococcus aureus; experiment: Antibacterial activity against Staphylococcus aureus ATCC 29213 assessed as bacterial growth inhibition incubated for 16 to 18 hrs by CLSI based antibiotic susceptibility testing method; assay type: functional; details: time 16-18 hrs; outline: as §1
[15] = tested on: Mycobacterium tuberculosis; experiment: Antimycobacterial activity against Mycobacterium tuberculosis H37Rv ATCC 27294 assessed as bacterial growth inhibition incubated for 7 days by resazurin dye based broth microdilution method; assay type: functional; details: H37Rv ATCC 27294, 168 h, time 7 day
Outline: (§2)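 Broth microdilution in Middlebrook 7H9 with 10% ADC-Tween-80 (0.2% glycerol, 0.05% Tween-80), inoculum ~10⁶ cfu/mL. Compounds came from 10 mg/mL DMSO stocks and were tested as two-fold serial dilutions at 37 °C, 7 days for M. tuberculosis H37Rv and 72 h for NTM. Growth was read visually with PrestoBlue resazurin dye; MIC was the lowest concentration preventing growth. Triplicate determinations, each in duplicate.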

[16] = tested on: Escherichia coli; experiment: Antibacterial activity against Escherichia coli ATCC 25922 assessed as bacterial growth inhibition incubated for 16 to 18 hrs by CLSI based antibiotic susceptibility testing method; assay type: functional, organism-based; details: time 16-18 hrs; outline: as §1
[17] = tested on: Klebsiella pneumoniae; experiment: Antibacterial activity against Klebsiella pneumoniae BAA 1705 assessed as bacterial growth inhibition incubated for 16 to 18 hrs by CLSI based antibiotic susceptibility testing method; assay type: functional, organism-based; details: time 16-18 hrs; outline: as §1
[18] = tested on: Acinetobacter baumannii; experiment: Antibacterial activity against Acinetobacter baumannii BAA 1605 assessed as bacterial growth inhibition incubated for 16 to 18 hrs by CLSI based antibiotic susceptibility testing method; assay type: functional, organism-based; details: time 16-18 hrs; outline: as §1
[19] = tested on: Pseudomonas aeruginosa; experiment: Antibacterial activity against Pseudomonas aeruginosa ATCC 27853 assessed as bacterial growth inhibition incubated for 16 to 18 hrs by CLSI based antibiotic susceptibility testing method; assay type: functional, organism-based; details: time 16-18 hrs; outline: as §1
[20] = tested on: Mycobacteroides abscessus; experiment: Antimycobacterial activity against Mycobacterium abscessus ATCC 19977 assessed as bacterial growth inhibition incubated for 72 hrs by resazurin dye based broth microdilution method; assay type: functional, organism-based; outline: as §2
[21] = tested on: Mycolicibacterium fortuitum; experiment: Antimycobacterial activity against Mycobacterium fortuitum ATCC 6841 assessed as bacterial growth inhibition incubated for 72 hrs by resazurin dye based broth microdilution method; assay type: functional, organism-based; outline: as §2
[22] = tested on: Mycobacteroides chelonae; experiment: Antimycobacterial activity against Mycobacteroides chelonae ATCC 35752 assessed as bacterial growth inhibition incubated for 72 hrs by resazurin dye based broth microdilution method; assay type: functional, organism-based; outline: as §2

| SMILES | MIC [14] [µg/mL] | MIC [15] [µg/mL] | growth inhibition (GI) [16] | growth inhibition (GI) [17] | growth inhibition (GI) [18] | growth inhibition (GI) [19] | growth inhibition (GI) [20] | growth inhibition (GI) [21] | growth inhibition (GI) [22] | also measured |
| --- | --- | --- | --- | --- | --- | --- | --- | --- | --- | --- |
| C[C@@H](O)[C@H]1C(=O)N2C(C(=O)O)=C(S[C@@H]3CN[C@H](C(=O)N(C)C)C3)[C@H](C)[C@H]12 [MEROPENEM] |  |  |  |  |  |  |  |  |  | MIC [1]: 0.125 µg/mL (≈ 0.326 µM); MIC [2]: 32 µg/mL (≈ 83.4 µM); MIC [3]: 64 µg/mL (≈ 167 µM); MIC [4]: 2 µg/mL (≈ 5.22 µM); MIC [5]: 4 µg/mL (≈ 10.4 µM); MIC [6]: 64 µg/mL (≈ 167 µM); MIC [7]: 4 µg/mL (≈ 10.4 µM); MIC [8]: 64 µg/mL (≈ 167 µM); MIC [9]: 1 µg/mL (≈ 2.61 µM); MIC [10]: 64 µg/mL (≈ 167 µM); MIC [11]: 64 µg/mL (≈ 167 µM); MIC [12]: 64 µg/mL (≈ 167 µM); MIC [13]: 8 µg/mL (≈ 20.9 µM) |
| CN[C@H](CC(C)C)C(=O)N[C@H]1C(=O)N[C@@H](CC(N)=O)C(=O)N[C@H]2C(=O)N[C@H]3C(=O)N[C@H](C(=O)N[C@H](C(=O)O)c4cc(O)cc(O)c4-c4cc3ccc4O)[C@H](O)c3ccc(c(Cl)c3)Oc3cc2cc(c3O[C@@H]2O[C@H](CO)[C@@H](O)[C@H](O)[C@H]2O[C@H]2C[C@](C)(N)[C@H](O)[C@H](C)O2)Oc2ccc(cc2Cl)[C@H]1O [VANCOMYCIN] |  |  |  |  |  |  |  |  |  | MIC [11]: > 64 µg/mL; MIC [12]: > 64 µg/mL; MIC [13]: > 64 µg/mL |
| COc1ccc(NC(=S)N2CCN(CCN3C(=O)c4cccc5cccc(c45)C3=O)CC2)cc1 | > 64 | > 64 | inactive | inactive | inactive | inactive | inactive | inactive | inactive |  |
| O=C(CCN1C(=O)c2cccc3cccc(c23)C1=O)NC1CCN(C(=S)Nc2ccccc2)CC1 | > 64 | 64 (≈ 132 µM) | inactive | inactive | inactive | inactive | inactive | inactive | inactive |  |
| O=C(CCN1C(=O)c2cccc3cccc(c23)C1=O)N1CCN(C(=S)Nc2ccccc2)CC1 | > 64 | 32 (≈ 67.7 µM) | inactive | inactive | inactive | inactive | inactive | inactive | inactive |  |
| O=C(CN1C(=O)c2cccc3cccc(c23)C1=O)N1CCN(C(=S)Nc2ccccc2)CC1 | > 64 | 16 (≈ 34.9 µM) | inactive | inactive | inactive | inactive | inactive | inactive | inactive |  |
| O=C(CN1C(=O)c2cccc3cccc(c23)C1=O)NC1CCN(C(=S)Nc2ccc(Cl)cc2)CC1 | > 64 | > 64 | inactive | inactive | inactive | inactive | inactive | inactive | inactive |  |
| O=C1c2cccc3cccc(c23)C(=O)N1CCN1CCN(C(=S)NC23CC4CC(CC(C4)C2)C3)CC1 | > 64 | > 64 | inactive | inactive | inactive | inactive | inactive | inactive | inactive |  |
| C[C@H]1COc2c(N3CCN(C)CC3)c(F)cc3c(=O)c(C(=O)O)cn1c23 [LEVOFLOXACIN ANHYDROUS] | 0.063 (≈ 0.174 µM) | 0.6 (≈ 1.66 µM) | inactive | inactive | inactive | inactive | inactive | inactive | inactive | MIC [1]: 0.25 µg/mL (≈ 0.692 µM); MIC [2]: 0.125 µg/mL (≈ 0.346 µM); MIC [3]: 16 µg/mL (≈ 44.3 µM); MIC [4]: 0.25 µg/mL (≈ 0.692 µM); MIC [5]: 4 µg/mL (≈ 11.1 µM); MIC [6]: 16 µg/mL (≈ 44.3 µM); MIC [7]: 8 µg/mL (≈ 22.1 µM); MIC [8]: 32 µg/mL (≈ 88.6 µM); MIC [9]: 0.125 µg/mL (≈ 0.346 µM); MIC [10]: 32 µg/mL (≈ 88.6 µM); MIC [11]: 32 µg/mL (≈ 88.6 µM); MIC [12]: > 64 µg/mL; MIC [13]: 32 µg/mL (≈ 88.6 µM) |
| CCCCCCCNC(=S)N1CCN(CCN2C(=O)c3cccc4cccc(c34)C2=O)CC1 | > 64 | 64 (≈ 137 µM) | inactive | inactive | inactive | inactive | inactive | inactive | inactive |  |
| O=C1c2cccc3cccc(c23)C(=O)N1CCN1CCN(C(=S)Nc2cccc(Cl)c2)CC1 | > 64 | > 64 | inactive | inactive | inactive | inactive | inactive | inactive | inactive |  |
| COc1ccc(NC(=S)N2CCN(C(=O)CN3C(=O)c4cccc5cccc(c45)C3=O)CC2)cc1 | > 64 | 64 (≈ 131 µM) | inactive | inactive | inactive | inactive | inactive | inactive | inactive |  |
